Compound activity from PubChem.
Sampled rows, rich in hits. Any-hit rate of the full collection: about 3.9%.
GAA850 FXN act: frataxin GAA850 promoter activation; hit rate 0.56% among 360,000; HEK293 lucGAA850 FXN promoter luciferase reporter, 24 h; percent of 10 µM SAHA response; AID 540364; activation, % at 6 µM;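 active means activation above the average of all compounds screened plus 3 SD, cutoff fixed separately per campaign, cut at about 7.5% in these data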
SR-BI uptake up: enhances SR-BI lipid uptake from DiI-HDL; CHO ldlA[mSR-BI] cells, DiI-HDL uptake fluorescence, 3 h; 100 = double the neutral-control signal; activation, % at 12.5 µM; hit rate 0.096% among 320,000;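 active means mean replicate activation of at least 60% and every replicate at or above 60%; inconclusive means mean or all-replicate condition met, but not both; inactive means mean below 60% and not all replicates reaching 60%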
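Assay system: CHO ldlA[mSR-BI] cells, LDL receptor-null, SR-BI overexpressing; medium: Ham's F12 with 0.5% BSA, HEPES 25 mM, pH 7.4; also added: DiI-HDL 10 µg/mL; timing: 3 h uptake period with compound, 37 °C; signal: DiI fluorescence, bottom read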
SR-BI HDL uptake: inhibitors of mouse SR-BI mediated HDL lipid uptake | inhibition, % at 12.5 µM | Q61009 | ldlA[mSR-BI] CHO cells, DiI-HDL uptake fluorescence, 3 h | hit rate 0.96% among 320,000;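 active means mean replicate inhibition of at least 70% and a set share of replicates each scoring 70 or more; inconclusive means meets just one of the two criteria; inactive means fails both criteria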
ABCB6 inh MLPCN: inhibitors of human ABC transporter ABCB6. Q9NP58. K562-ABCB6 porphyrin accumulation, flow cytometry, 1 h; hits give low values. fluorescence ratio to DMSO, % at 10 µM. hit rate 0.19% among 360,000;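 active means fluorescence ratio to DMSO below 75%, the collection mean minus 3 SD; inconclusive means too few cells collected in the well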;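 further: signal is porphyrin accumulated inside mitochondria; lower ratio means ABCB6 inhibition with less porphyrin fluorescence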
HIF act: HIF pathway transcriptional activation. U2OS HRE-luciferase reporter, luminescence; normalized: DMSO 0%, desferrioxamine 100%. activation, % at 7.5 µM (by protocol). hit rate 0.32% among 300,000. AID 1910;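 active means mean activation of at least 10% of the iron chelator positive control signal, with at least half of replicates also reaching 10%; inconclusive means mean and replicate majority disagree about reaching 10%; inactive means mean and most replicates under 10%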
AHR activator: activators of human aryl hydrocarbon receptor; P35869; AHR-responsive luciferase reporter cells, luminescence; activation, % at 5 µM; hit rate 2.5% among 320,000; AID 2796; in the data active means activation above about 47%
AHR act confirm: human AHR activation, confirmation; activation, % at 9 µM; human cells, AHR-responsive luciferase reporter, luminescence; hit rate 87% among 2,300; shares compounds with AHR activator; AID 2845; in the data active means activation above about 49%;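 further: HepG2 hepatoma cells carrying a DRE-driven firefly luciferase reporter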
PXR counter: PXR activation, counter-screen for AHR activators | shares compounds with AHR activator | cell-based PXR reporter, luciferase luminescence | activation, % at 11.6 µM | hit rate 88% among 2,300; in the data active means activation above about 11%;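 further: human hepatoma DPX-2 cells expressing full-length human PXR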
Target sequence (O75469 whole entry, looked up): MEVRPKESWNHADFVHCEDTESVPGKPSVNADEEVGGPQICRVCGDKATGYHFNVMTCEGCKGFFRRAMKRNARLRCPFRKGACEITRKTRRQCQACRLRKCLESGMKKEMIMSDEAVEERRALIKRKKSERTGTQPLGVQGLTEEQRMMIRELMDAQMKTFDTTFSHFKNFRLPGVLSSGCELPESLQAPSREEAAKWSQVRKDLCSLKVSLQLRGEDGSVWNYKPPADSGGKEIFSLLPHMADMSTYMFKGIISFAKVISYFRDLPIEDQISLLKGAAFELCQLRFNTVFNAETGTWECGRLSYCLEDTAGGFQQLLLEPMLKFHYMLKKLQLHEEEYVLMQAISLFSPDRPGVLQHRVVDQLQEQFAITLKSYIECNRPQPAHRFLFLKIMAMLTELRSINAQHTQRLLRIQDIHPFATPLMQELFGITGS
Each line names hits and unclear results; the compound was inactive in the other large screens (follow-up assays come after a bar, where shown).

C=CCOC(=O)C1=C(C)NC(=O)NC1/C=C/c1ccccc1OC (centres undefined)	none
O=C(NC(=S)N1CCCCCC1)c1ccccc1Cl	none
CCc1ccc(NC(=O)c2sccc2-n2cccc2)cc1	AHR activator 102 | AHR act confirm 141 | PXR counter 41
Cc1ccc(C)c(N(CC(=O)NC2CCCCC2)C(=O)c2snc(C(N)=O)c2N)c1	none
CN(C(=O)c1ccco1)c1nc(CC(=O)Nc2ccccc2)cs1	none
Cc1nc(-c2ccccn2)sc1C(=O)Nc1ccc(F)cc1F	AHR activator 95 | AHR act confirm inactive | PXR counter 26
COc1ccc(CN2CCN(Cc3cccn3-c3ncccn3)CC2CCO)c(C)c1C (centres undefined)	none
COc1cc(-c2nc(-c3ccc(Br)o3)no2)cc(OC)c1OC	SR-BI HDL uptake inconclusive, AHR activator 91 | AHR act confirm 84 | PXR counter 14
Cc1ccc2c(c1)c1c3n2CCN(C(=O)CCl)C3CCC1 (centres undefined)	AHR activator 113.3 | AHR act confirm 98.5 | PXR counter 16.5
CCCCC(=O)Nc1ccc(NC(=S)NC(=O)CC(C)C)cc1OC	none
CCc1nnc2n1N=C(c1ccc(Br)cc1)CS2	none
Cc1cc(C)n2nc(N)c(N=Nc3ccc(Cl)cc3)c2n1	AHR activator 109.2 | AHR act confirm 97.6 | PXR counter 30.7
Cc1ccc(-c2ccc(C(=O)Nc3cccc(F)c3)o2)c2ccccc12	none
NNc1nc(Nc2ccccc2)nc(N2CCCCC2)n1	none (no result: HIF act)
Cc1cc(C)cc(-n2nnc3ccccc3c2=O)c1	none (no result: SR-BI uptake up, SR-BI HDL uptake, HIF act, AHR activator)
Cc1cccc(OCCn2c(=S)[nH]c3ccccc32)c1	AHR activator 81 | AHR act confirm 90 | PXR counter 74
Cc1ccc(-c2cc(-c3cccs3)[nH]n2)c(O)c1	AHR activator 109 | AHR act confirm 118
Cc1cc(C(=O)Nn2c(-c3ccc(Br)cc3)nc3ccccc3c2=O)ccc1[N+](=O)[O-]	AHR activator 83 | AHR act confirm 48 | PXR counter 49
O=C(O)C1Cc2c([nH]c3ccccc23)C(c2ccc3c(c2)OCO3)N1 (centres undefined)	AHR activator 90.5 | AHR act confirm 72.6 | PXR counter 12.3
Cc1n[nH]c(C)c1CN(C)C(=O)c1cc(COc2ccc(F)c(F)c2)on1	none
Cc1ccc(Nc2nc(NCCO)nc3c2cnn3C)cc1Cl	AHR activator 81 | AHR act confirm 120 | PXR counter 16
CSc1ccc(C2Nc3ccccc3-c3cc(C)nn32)cc1 (centres undefined)	AHR activator 101 | AHR act confirm 100 | PXR counter 29
COc1ccc(C(C(=O)NC2CCCC2)N(CC2CCCO2)C(=O)Cn2nnc(-c3ccc(C)o3)n2)cc1 (centres undefined)	none
CCCCC(=O)N/N=C/c1cc([N+](=O)[O-])ccc1N1CCOCC1	none
CCCCCCCCN1[C@@H](CC(=O)OCC)c2cc(C(F)(F)F)ccc2S1(=O)=O	none
COc1cccc(Nc2nc(-c3cccnc3)cs2)c1	AHR activator 108 | AHR act confirm 127 | PXR counter 13
c1ccc(OCCOc2ncnc3sccc23)cc1	AHR activator 137.6 | AHR act confirm 121.4 | PXR counter 45.0
c1cc(CSc2nnc(-c3ccc4c(c3)OCO4)o2)ccn1	AHR activator 88 | AHR act confirm 52 | PXR counter 24
CCCNC(=O)C(Cc1ccccc1F)NC(=O)c1ccccn1 (centres undefined)	none (no result: HIF act)
OCCN(Cc1ccccc1)Cc1cccc(C(F)(F)F)c1	none (no result: HIF act)
Cc1cccc(Cn2c(=O)c3c(nc4n3CCN4Cc3ccco3)n(C)c2=O)c1	none
O=C(CNc1cccc2ccccc12)N/N=C/c1ccc[nH]1	none
N#Cc1c(-c2ccccc2)cc2nc3ccccc3n2c1N	AHR activator 85 | AHR act confirm 88 | PXR counter 31
O=C(Nc1cc(Cl)ccc1Cl)c1ccc(-c2ccccc2)cc1	AHR activator 87 | AHR act confirm 90 | PXR counter 29
COc1cc2[nH]c(-c3cccc(F)c3)cc(=O)c2cc1OC	AHR activator 91 | AHR act confirm 54
CC1CCC(NC(=O)c2cc3c(s2)CS(=O)(=O)C3)CC1 (centres undefined)	none (no result: HIF act, AHR activator)
Cc1ccnc(Nc2nc(-c3ccccc3)cs2)c1	AHR activator 163 | AHR act confirm 89 | PXR counter 48
Fc1ccc2cnc(-c3ccccc3F)cc2c1	none (no result: HIF act)
Nc1ccc(Nc2nc(-c3cccs3)cs2)cc1	SR-BI HDL uptake 100, AHR activator 117 | AHR act confirm inactive | PXR counter 16
COc1ccc(O)c(/C=N/NC(=S)NCCc2ccccc2)c1	none
C=CCc1ccc(OCCn2cncn2)c(OC)c1	none
O=C(Nc1ccnc(-c2cccnc2)n1)c1ccccc1Cl	AHR activator 135.9 | AHR act confirm inactive | PXR counter 16.9
C/C(CC(=O)Nc1cc(Cl)ccc1Cl)=N\NC(N)=S	AHR activator 83.7 | AHR act confirm inactive | PXR counter 14.4
Cc1cc(NC(=O)CSc2nc3c([nH]c4ccccc43)c(=O)n2-c2ccccc2F)no1	AHR activator 90.0 | AHR act confirm 70.1 | PXR counter 164.1
COc1ccc(Br)cc1/C=C/C(=O)Nc1c(C)cccc1C	none
O=C(N[C@H]1c2ccccc2C[C@H]1O)[C@H]1O[C@@H](n2ccc(=O)[nH]c2=O)[C@H](O)[C@@H]1O	none (no result: GAA850 FXN act, SR-BI uptake up, SR-BI HDL uptake, HIF act, AHR activator)
COc1ccc(OCc2cc(C(=O)NC(C)c3csc(C)n3)no2)c(Cl)c1 (centres undefined)	none
Cc1cc(C)nc(Nc2cccc3ccccc23)n1	AHR activator 131 | AHR act confirm 109 | PXR counter 19
O=c1sc2ccccc2n1CCOc1ccccc1	AHR activator 109 | AHR act confirm 123 | PXR counter 30
COc1ccc(F)cc1C1=CC(=O)C[C@H](c2ccc3c(c2)OCO3)C1	AHR activator 86 (no result: HIF act) | AHR act confirm 73 | PXR counter 112
Cc1ccc(C)c(Nc2nc(-c3cccnc3)cs2)c1	AHR activator 82 | AHR act confirm 90 | PXR counter 26
Cc1cccc(C(=O)N[C@H](C(=O)Nc2ncc(C)s2)C(C)C)c1	AHR activator 104 | AHR act confirm inactive | PXR counter 364
O=c1[nH]c(SCc2ccccc2Cl)nc2c1cnn2-c1ccccc1	AHR activator 116.5 | AHR act confirm 76.9 | PXR counter 104.5
O=c1cc(-c2ccco2)oc2c1ccc1ccccc12	AHR activator 79 | AHR act confirm 61 | PXR counter 25
C/C(=N/NC(=O)CNC(=O)c1cccnc1)c1ccc(Cl)c(Cl)c1	none
COc1ccc(CCN2Cc3c(N)cccc3C2=O)cc1OC	AHR activator 83 | AHR act confirm inactive | PXR counter 12
CCC(=O)Nc1nc(C)c(-c2csc(Nc3ccc(C(=O)O)cc3)n2)s1	none (no result: AHR activator)
CCC1(CC)NC(=O)N(CC(=O)OC(C)C(=O)Nc2ccc(Cl)cn2)C1=O (centres undefined)	none
NC(=S)N/N=C/c1c(O)ccc2ccccc12	none (no result: SR-BI uptake up, SR-BI HDL uptake)
